According to ChEMBL document CHEMBL5108058 (J Med Chem, 2022):

Experiments:
[1] = AUC (0 to t) in CD-1 mouse Epithelial lining fluid at 25 mg/kg, INH using nebulizer measured at 0.25 to 24 hrs; format: ADME, organism-based; set-up: time upper 24 hrs, dose 25 mg/kg, time lower 0.25 hrs, route inh; conditions: in vivo, inhaled_or_intranasal
Summary of the method: (§1)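 Male outbred CD-1 mice, 4 weeks old. Compound in a DOPS liposomal formulation (1 mM DOPS final), 25 mg/kg by nebulizer inhalation. Mice euthanized at 0.25, 0.5, 1, 2, 4, 8 and 24 h for heart blood (EDTA plasma), bronchoalveolar lavage and lung homogenate. ELF levels derived from BALF by urea method; non-compartmental PK analysis.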

[2] = tested on: Vero C1008; test: Cytotoxicity against African green monkey Vero E6 cells assessed as reduction in cell viability; format: toxicity, cell-based; conditions: chlorocebus sabaeus
Summary of the method: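 VeroE6-eGFP cells maintained in DMEM with 10% FBS and G418. Compound toxicity measured without virus by standard MTS assay in parallel with the antiviral test. At least two independent dose–response curves.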

[3] = Tmax in CD-1 mouse plasma at 100 mg/kg, po measured at 0.5 to 3 hrs; format: ADME, organism-based; conditions: in vivo, time 0.5-3 hrs
Summary of the method: (§2)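 Male CD-1 mice, 4 weeks old, given 100 mg/kg by intragastric gavage in DOPS liposomal formulation (1 mM DOPS final). Tail-vein blood sampled at 0.5, 1 and 3 h; terminal heart blood, BALF and lungs at 5 h. EDTA plasma kept at −80 °C until analysis; parameters by non-compartmental analysis.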

[4] = Cmax in CD-1 mouse plasma at 25 mg/kg, INH using nebulizer measured at 0.25 to 24 hrs; format: ADME, organism-based; set-up: dose 25 mg/kg, time 0.25-24 hrs, route inh; conditions: in vivo, inhaled_or_intranasal; summary of the method: as §1
[5] = Cmax in CD-1 mouse Epithelial lining fluid at 25 mg/kg, INH using nebulizer measured at 0.25 to 24 hrs; format: ADME, organism-based; set-up: time lower 0.25 hrs, dose 25 mg/kg, time upper 24 hrs, route inh; conditions: in vivo, inhaled_or_intranasal; summary of the method: as §1
[6] = Cmax in CD-1 mouse lung at 25 mg/kg, INH using nebulizer measured at 0.25 to 24 hrs; format: ADME, organism-based; set-up: dose 25 mg/kg, time 0.25-24 hrs, route inh; conditions: inhaled or intranasal; summary of the method: as §1
[7] = Oral bioavailability in CD-1 mouse at 100 mg/kg measured at 0.5 to 3 hrs; format: ADME, organism-based; conditions: in vivo, time 0.5-3 hrs; summary of the method: as §2
[8] = AUC (0 to t) in CD-1 mouse BALF at 25 mg/kg, INH using nebulizer measured at 5 hrs; format: ADME, organism-based, Bronchoalveolar lavage; set-up: dose 25 mg/kg, time 5 hrs, route inh; conditions: in vivo, inhaled_or_intranasal
[9] = Observed apparent volume of distribution in CD-1 mouse plasma at 25 mg/kg, INH using nebulizer measured at 0.25 to 24 hrs; format: ADME, organism-based; conditions: in vivo, inhaled_or_intranasal, time 0.25-24 hrs; summary of the method: as §1
[10] = Tmax in CD-1 mouse plasma at 25 mg/kg, INH using nebulizer measured at 0.25 to 24 hrs; format: ADME, organism-based; conditions: in vivo, inhaled_or_intranasal, time 0.25-24 hrs; summary of the method: as §1
[11] = Apparent oral clearance in CD-1 mouse plasma at 25 mg/kg, INH using nebulizer measured at 0.25 to 24 hrs; format: ADME, organism-based; conditions: time 0.25-24 hrs; summary of the method: as §1
[12] = MRT in CD-1 mouse plasma at 100 mg/kg, po measured at 0.5 to 3 hrs; format: ADME, organism-based; conditions: in vivo, time 0.5-3 hrs; summary of the method: as §2
[13] = Half life in CD-1 mouse plasma at 100 mg/kg, po measured at 0.5 to 3 hrs; format: ADME, organism-based; conditions: in vivo, time 0.5-3 hrs; summary of the method: as §2
[14] = tested on: SARS-CoV-2; test: Antiviral activity against SARS-CoV-2-BetaCoV/belgium/GHB-03021/2020 infected in human Huh-7 cells assessed as reduction in cytopathic effect pre-infected with virus on day 0 followed by compound addition on day 1 and measured after 4 days post infection by MTT assay; format: functional, organism-based; conditions: Severe acute respiratory syndrome coronavirus 2, BetaCoV/belgium/GHB-03021/2020, Huh-7
[15] = Cmax in CD-1 mouse BALF at 25 mg/kg, INH using nebulizer measured at 5 hrs; format: ADME, organism-based, Bronchoalveolar lavage; set-up: time 5 hrs, dose 25 mg/kg, route inh; conditions: in vivo, inhaled_or_intranasal
[16] = tested on: SARS-CoV-2; test: Antiviral activity against SARS-CoV-2-alphaB.1.1.7 infected in human A549 cells expressing ACE2 and TMPRSS2 assessed as reduction in cytopathic effect pre-infected with virus on day 0 followed by compound addition on day 1 and measured after 4 days post infection by MTS assay; format: functional, organism-based; conditions: Severe acute respiratory syndrome coronavirus 2, alphaB.1.1.7, A549
[17] = Cmax in CD-1 mouse plasma at 100 mg/kg, po measured at 0.5 to 3 hrs; format: ADME, organism-based; set-up: time 0.5-3 hrs, dose 100 mg/kg, route po; conditions: in vivo; summary of the method: as §2
[18] = Observed apparent volume of distribution in CD-1 mouse plasma at 100 mg/kg, po measured at 0.5 to 3 hrs; format: ADME, organism-based; conditions: in vivo, time 0.5-3 hrs; summary of the method: as §2
[19] = AUC (0 to t) in CD-1 mouse plasma at 25 mg/kg, INH using nebulizer measured at 0.25 to 24 hrs; format: ADME, organism-based; set-up: time lower 0.25 hrs, dose 25 mg/kg, time upper 24 hrs, route inh; conditions: in vivo, inhaled_or_intranasal; summary of the method: as §1
[20] = AUC (0 to t) in CD-1 mouse plasma at 100 mg/kg, po measured at 0.5 to 3 hrs; format: ADME, organism-based; set-up: time lower 0.5 hrs, dose 100 mg/kg, time upper 3 hrs, route po; conditions: in vivo; summary of the method: as §2
[21] = tested on: SARS-CoV-2; test: Antiviral activity against SARS-CoV-2-GHB-03021/2020 infected in African green monkey Vero E6 cells assessed as reduction in cytopathic effect pre-infected with virus on day 0 followed by compound addition on day 1 and measured after 4 days post infection in presence of CP-100356 by MTS assay; format: functional, organism-based; conditions: Severe acute respiratory syndrome coronavirus 2, GHB-03021/2020, Vero C1008
[22] = tested on: SARS-CoV-2; test: Antiviral activity against SARS-Cov2 […] infected in Calu-3 cells assessed as reduction in viral particle release measured after 24 hrs; format: functional, organism-based; conditions: Severe acute respiratory syndrome coronavirus 2, Calu-3, 24 h
[23] = tested on: SARS-CoV-2; test: Antiviral activity against SARS-Cov2 […] infected in Calu-3 cells assessed as viral plaque reduction; format: functional, organism-based; conditions: Severe acute respiratory syndrome coronavirus 2, Calu-3

## CC(C)(C)OC(=O)Nc1cccn([C@@H](CC2CC2)C(=O)N[C@@H](C[C@@H]2CCNC2=O)C(=O)C(=O)NCc2ccccc2)c1=O
[1]
  AUCt: 1042.34 µg·h/mL
[2]
  CC50: > 100000 nM
[3]
  Tmax: 2.5 h
[4]
  Cmax: 236.47 ng/mL
[5]
  Cmax: 433520 ng/mL
[6]
  Cmax: 262000 ng/g
[7]
  bioavailability: 17%
[8]
  AUCt: 5.1622 µg·h/mL
[9]
  Vz/F: 141.07 L/kg
[10]
  Tmax: 0.33 h
[11]
  CL/F: 83.9 mL/min/kg
[12]
  MRT: 2.57 h
[13]
  t1/2: 1.3 h
[14]
  EC50: 3400 nM
[15]
  Cmax: 2330.33 ng/mL
[16]
  EC50: 840 nM
[17]
  Cmax: 357 ng/mL
[18]
  Vz/F: 131.34 L/kg
[19]
  AUCt: 2.89663 µg·h/mL
[20]
  AUCt: 1.06149 µg·h/mL
[21]
  EC50: 1300 nM
[22]
  EC50: 2400 nM

## CC(C)(C)OC(=O)Nc1cccn(C(CC2CC2)C(=O)N[C@@H](C[C@@H]2CCNC2=O)C(=O)C(=O)NCc2ccccc2)c1=O (mixture of isomers)
[23]
  EC50: 4000 nM
